Results on 1 compound are retold here after BindingDB's records for doi:10.1021/ml1001807 (2011).

Some results are limits rather than exact numbers.

For assay [1], the target named is Hepatocyte growth factor receptor (Homo sapiens, UniProt P08581). Put plainly: Inhibition of HGFR by TR-FRET based LanthaScreen assay. In a few lines:
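LanthaScreen TR-FRET kinase format, run per the group's earlier protocol. IC50 from two independent experiments; for some compounds, PDGFRα and VEGFR2 values are means ± SD of three independent runs. The FGFR3 used was the K651E mutant.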

Assay [2] concerns the target Receptor tyrosine-protein kinase erbB-2 (Homo sapiens, UniProt P04626). Put plainly: Inhibition of HER2 by TR-FRET based LanthaScreen assay. In a few lines: (§1)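 TR-FRET LanthaScreen kinase assay with phosphorylation of a substrate; FGFR3 used as the K651E mutant. IC50 derived from two independent experiments; for some compounds, ALK and cKIT values are averages ± SDs of three independent experiments.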

The next assay addresses Ephrin type-B receptor 4 (Homo sapiens, UniProt P54760). Put plainly: Inhibition of EPHB4 by TR-FRET based LanthaScreen assay. In a few lines: as §1
A general note: TR-FRET usually uses a lanthanide donor and a delayed reading to cut background.

The target of assay [3] is 3-phosphoinositide-dependent protein kinase 1 (Homo sapiens) (UniProt O15530). Put plainly: Inhibition of PDK1 by Caliper mobility shift assay.
Assay [4] has as its target Cyclin-dependent kinase 2 (Homo sapiens, UniProt P24941). Put plainly: Inhibition of CDK2A by Caliper mobility shift assay. In a few lines:
(§2)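 Caliper microfluidic mobility shift readout of substrate phosphorylation, run per the group's earlier kinase protocol. IC50 taken from two independent experiments.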

The target in assay [5] is ALK tyrosine kinase receptor (Homo sapiens, UniProt Q9UM73). Put plainly: Inhibition of ALK by TR-FRET based LanthaScreen assay. In a few lines: as §1
ALK tyrosine kinase receptor, sequence (Q9UM73 whole entry): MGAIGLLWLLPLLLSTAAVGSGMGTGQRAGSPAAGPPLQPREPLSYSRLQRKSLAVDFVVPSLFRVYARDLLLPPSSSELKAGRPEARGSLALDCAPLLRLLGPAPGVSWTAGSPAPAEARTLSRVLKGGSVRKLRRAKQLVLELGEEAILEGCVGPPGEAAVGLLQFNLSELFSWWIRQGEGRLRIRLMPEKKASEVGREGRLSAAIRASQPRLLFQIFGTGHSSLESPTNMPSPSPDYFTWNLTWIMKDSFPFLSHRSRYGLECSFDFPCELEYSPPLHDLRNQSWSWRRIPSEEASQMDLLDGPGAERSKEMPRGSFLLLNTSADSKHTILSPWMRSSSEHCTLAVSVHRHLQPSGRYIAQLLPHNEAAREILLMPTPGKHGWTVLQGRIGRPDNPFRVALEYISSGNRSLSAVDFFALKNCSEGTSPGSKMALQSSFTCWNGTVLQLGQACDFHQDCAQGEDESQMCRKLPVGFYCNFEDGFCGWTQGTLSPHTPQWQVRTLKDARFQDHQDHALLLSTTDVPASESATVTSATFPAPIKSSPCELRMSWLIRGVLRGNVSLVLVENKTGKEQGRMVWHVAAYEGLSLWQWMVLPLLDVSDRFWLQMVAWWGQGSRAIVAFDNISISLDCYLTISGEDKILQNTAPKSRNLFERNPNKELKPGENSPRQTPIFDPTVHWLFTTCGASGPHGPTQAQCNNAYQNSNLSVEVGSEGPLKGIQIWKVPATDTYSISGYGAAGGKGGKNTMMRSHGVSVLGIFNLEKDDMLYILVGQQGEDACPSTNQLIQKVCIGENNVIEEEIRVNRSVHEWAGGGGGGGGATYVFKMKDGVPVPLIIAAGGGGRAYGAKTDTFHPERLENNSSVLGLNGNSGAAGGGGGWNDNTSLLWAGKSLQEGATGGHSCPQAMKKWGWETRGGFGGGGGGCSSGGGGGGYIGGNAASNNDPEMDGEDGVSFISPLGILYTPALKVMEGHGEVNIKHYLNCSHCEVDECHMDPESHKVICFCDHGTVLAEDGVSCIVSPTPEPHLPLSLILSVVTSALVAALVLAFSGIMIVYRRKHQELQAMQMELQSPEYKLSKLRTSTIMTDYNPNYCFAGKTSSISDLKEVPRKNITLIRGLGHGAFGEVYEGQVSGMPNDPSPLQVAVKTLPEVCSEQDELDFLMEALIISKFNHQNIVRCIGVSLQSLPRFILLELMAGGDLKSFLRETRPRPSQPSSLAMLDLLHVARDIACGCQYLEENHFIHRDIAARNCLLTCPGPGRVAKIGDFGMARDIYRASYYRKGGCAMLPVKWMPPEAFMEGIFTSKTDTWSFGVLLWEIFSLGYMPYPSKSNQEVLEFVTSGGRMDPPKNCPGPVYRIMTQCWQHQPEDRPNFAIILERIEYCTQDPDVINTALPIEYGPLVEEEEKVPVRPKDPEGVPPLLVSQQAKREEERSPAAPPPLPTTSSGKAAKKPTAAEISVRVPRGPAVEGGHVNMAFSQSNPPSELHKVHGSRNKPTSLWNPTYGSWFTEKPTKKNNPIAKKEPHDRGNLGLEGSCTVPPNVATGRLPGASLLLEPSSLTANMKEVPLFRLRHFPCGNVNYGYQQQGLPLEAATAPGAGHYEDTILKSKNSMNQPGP
The target of assay [6] is Rho-associated protein kinase 2 (Homo sapiens, UniProt O75116). Put plainly: Inhibition of ROCK2 by Caliper mobility shift assay. In a few lines:
(§3)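 Caliper mobility shift kinase assay with phosphorylation of a substrate; IC50 derived from two independent experiments.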

Assay [7] deals with Mitogen-activated protein kinase 14 (Homo sapiens, UniProt Q16539). Put plainly: Inhibition of p38alpha by Caliper mobility shift assay. In a few lines:
as §2

Assay [8] deals with Serine/threonine-protein kinase N2 (Homo sapiens, UniProt Q16513). Put plainly: Inhibition of PKN2 by Caliper mobility shift assay. In a few lines:
as §3

Assay [9] has as its target Tyrosine-protein kinase JAK1 (Homo sapiens, UniProt P23458). Put plainly: Inhibition of JAK1 by TR-FRET based LanthaScreen assay.
Assay [10] has as its target Tyrosine-protein kinase receptor UFO (Homo sapiens, UniProt P30530). Put plainly: Inhibition of Axl by TR-FRET based LanthaScreen assay. In a few lines:
as §1

Assay [11] has as its target Tyrosine-protein kinase JAK3 (Homo sapiens, UniProt P52333). Put plainly: Inhibition of JAK3 by Caliper mobility shift assay. In a few lines: as §3
For assay [12], the target named is Proto-oncogene tyrosine-protein kinase receptor Ret (Homo sapiens, UniProt P07949). Put plainly: Inhibition of RET by TR-FRET based LanthaScreen assay. In a few lines: as §1
For assay [13], the target named is cAMP-dependent protein kinase catalytic subunit alpha (Homo sapiens, UniProt P17612). Put plainly: Inhibition of PKAalpha by Caliper mobility shift assay.
In assay [14] the target is Fibroblast growth factor receptor 3 (Homo sapiens, UniProt P22607). Put plainly: Inhibition of FGFR3 by TR-FRET based LanthaScreen assay. In a few lines: as §1
For the next assay, the target named is Aurora kinase A (Homo sapiens, UniProt O14965). Put plainly: Inhibition of Aurora A kinase by Caliper mobility shift assay. In a few lines:
as §3

Assay [15] has as its target Tyrosine-protein kinase JAK2 (Homo sapiens, UniProt O60674). Put plainly: Inhibition of JAK2 by TR-FRET based LanthaScreen assay.
Assay [16] has as its target Insulin-like growth factor 1 receptor (Homo sapiens, UniProt P08069). Put plainly: Inhibition of IGF1R by TR-FRET based LanthaScreen assay. In a few lines:
as §1

For assay [17], the target named is Serine/threonine-protein kinase N1 (Homo sapiens, UniProt Q16512). Put plainly: Inhibition of PKN1 by Caliper mobility shift assay. In a few lines:
as §3

Assay [18] deals with Tyrosine-protein kinase ZAP-70 (Homo sapiens, UniProt P43403). Put plainly: Inhibition of ZAP70 by TR-FRET based LanthaScreen assay. In a few lines: as §1
A further assay deals with Insulin receptor (Homo sapiens, UniProt P06213). Put plainly: Inhibition of INSR by TR-FRET based LanthaScreen assay. In a few lines: as §1
A further assay has as its target Ephrin type-A receptor 4 (Homo sapiens, UniProt P54764). Put plainly: Inhibition of EPHA4 by TR-FRET based LanthaScreen assay. In a few lines:
as §1

The target of assay [19] is Glycogen synthase kinase-3 beta (Homo sapiens, UniProt P49841). Put plainly: Inhibition of GSK3-beta by TR-FRET based LanthaScreen assay. In a few lines:
as §1

Mitogen-activated protein kinase 14, sequence (Q16539 whole entry): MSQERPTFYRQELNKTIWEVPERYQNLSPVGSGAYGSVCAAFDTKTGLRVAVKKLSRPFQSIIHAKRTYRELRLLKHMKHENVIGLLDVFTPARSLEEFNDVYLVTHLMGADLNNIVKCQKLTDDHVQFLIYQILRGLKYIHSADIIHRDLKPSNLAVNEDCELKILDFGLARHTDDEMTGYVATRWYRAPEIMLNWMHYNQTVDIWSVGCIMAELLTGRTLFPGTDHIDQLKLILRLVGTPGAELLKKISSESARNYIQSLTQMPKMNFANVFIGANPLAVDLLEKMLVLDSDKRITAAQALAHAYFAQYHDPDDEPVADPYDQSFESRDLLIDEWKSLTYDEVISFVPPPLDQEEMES
Glycogen synthase kinase-3 beta, sequence (P49841 whole entry): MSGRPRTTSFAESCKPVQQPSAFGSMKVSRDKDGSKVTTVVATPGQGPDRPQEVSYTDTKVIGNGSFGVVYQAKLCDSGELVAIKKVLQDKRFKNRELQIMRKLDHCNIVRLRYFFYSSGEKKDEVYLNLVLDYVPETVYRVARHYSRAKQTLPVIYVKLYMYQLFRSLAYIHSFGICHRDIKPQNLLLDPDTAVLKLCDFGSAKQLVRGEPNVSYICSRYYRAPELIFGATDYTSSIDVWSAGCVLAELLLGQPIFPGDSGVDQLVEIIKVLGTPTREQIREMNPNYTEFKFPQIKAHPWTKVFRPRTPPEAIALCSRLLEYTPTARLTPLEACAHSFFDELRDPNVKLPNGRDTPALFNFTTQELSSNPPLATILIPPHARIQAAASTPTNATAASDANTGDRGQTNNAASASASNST
Ephrin type-B receptor 4, sequence (P54760 whole entry): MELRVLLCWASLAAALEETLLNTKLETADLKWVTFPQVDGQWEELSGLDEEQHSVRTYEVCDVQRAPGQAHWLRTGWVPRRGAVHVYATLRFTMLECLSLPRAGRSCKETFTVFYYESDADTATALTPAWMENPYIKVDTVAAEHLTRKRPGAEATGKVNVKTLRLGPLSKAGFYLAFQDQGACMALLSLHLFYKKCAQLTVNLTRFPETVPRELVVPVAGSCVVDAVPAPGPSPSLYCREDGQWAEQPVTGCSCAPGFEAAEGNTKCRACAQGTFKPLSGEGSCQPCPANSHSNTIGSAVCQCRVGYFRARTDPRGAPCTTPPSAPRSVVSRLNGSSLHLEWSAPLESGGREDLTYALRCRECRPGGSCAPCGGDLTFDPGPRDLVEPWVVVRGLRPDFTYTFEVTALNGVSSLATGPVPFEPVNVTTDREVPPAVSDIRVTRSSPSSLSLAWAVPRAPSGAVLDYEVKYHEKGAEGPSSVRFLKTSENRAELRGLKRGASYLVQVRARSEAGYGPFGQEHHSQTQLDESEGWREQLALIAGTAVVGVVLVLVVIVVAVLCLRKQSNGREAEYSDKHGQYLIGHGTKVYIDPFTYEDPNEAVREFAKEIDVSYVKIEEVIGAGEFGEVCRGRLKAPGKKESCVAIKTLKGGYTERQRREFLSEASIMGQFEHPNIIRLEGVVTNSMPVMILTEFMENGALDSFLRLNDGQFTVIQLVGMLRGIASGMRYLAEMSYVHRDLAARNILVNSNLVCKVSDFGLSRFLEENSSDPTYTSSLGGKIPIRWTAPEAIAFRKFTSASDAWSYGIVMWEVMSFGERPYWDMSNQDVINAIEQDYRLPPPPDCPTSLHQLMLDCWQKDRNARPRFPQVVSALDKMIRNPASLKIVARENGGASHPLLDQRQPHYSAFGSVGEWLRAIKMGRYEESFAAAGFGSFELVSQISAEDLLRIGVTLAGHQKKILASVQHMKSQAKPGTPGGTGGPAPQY
Aurora kinase A, sequence (O14965 whole entry): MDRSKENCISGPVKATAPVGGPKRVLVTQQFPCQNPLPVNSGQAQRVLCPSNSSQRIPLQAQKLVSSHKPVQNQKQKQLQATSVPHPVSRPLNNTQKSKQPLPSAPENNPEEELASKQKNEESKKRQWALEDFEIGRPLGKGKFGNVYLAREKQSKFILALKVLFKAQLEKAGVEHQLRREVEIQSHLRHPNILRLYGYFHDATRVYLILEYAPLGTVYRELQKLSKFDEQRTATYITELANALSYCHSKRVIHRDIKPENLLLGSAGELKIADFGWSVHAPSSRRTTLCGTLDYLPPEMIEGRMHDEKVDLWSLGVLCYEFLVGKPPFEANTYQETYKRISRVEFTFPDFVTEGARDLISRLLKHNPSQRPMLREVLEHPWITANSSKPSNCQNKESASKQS
Tyrosine-protein kinase receptor UFO, sequence (P30530 whole entry): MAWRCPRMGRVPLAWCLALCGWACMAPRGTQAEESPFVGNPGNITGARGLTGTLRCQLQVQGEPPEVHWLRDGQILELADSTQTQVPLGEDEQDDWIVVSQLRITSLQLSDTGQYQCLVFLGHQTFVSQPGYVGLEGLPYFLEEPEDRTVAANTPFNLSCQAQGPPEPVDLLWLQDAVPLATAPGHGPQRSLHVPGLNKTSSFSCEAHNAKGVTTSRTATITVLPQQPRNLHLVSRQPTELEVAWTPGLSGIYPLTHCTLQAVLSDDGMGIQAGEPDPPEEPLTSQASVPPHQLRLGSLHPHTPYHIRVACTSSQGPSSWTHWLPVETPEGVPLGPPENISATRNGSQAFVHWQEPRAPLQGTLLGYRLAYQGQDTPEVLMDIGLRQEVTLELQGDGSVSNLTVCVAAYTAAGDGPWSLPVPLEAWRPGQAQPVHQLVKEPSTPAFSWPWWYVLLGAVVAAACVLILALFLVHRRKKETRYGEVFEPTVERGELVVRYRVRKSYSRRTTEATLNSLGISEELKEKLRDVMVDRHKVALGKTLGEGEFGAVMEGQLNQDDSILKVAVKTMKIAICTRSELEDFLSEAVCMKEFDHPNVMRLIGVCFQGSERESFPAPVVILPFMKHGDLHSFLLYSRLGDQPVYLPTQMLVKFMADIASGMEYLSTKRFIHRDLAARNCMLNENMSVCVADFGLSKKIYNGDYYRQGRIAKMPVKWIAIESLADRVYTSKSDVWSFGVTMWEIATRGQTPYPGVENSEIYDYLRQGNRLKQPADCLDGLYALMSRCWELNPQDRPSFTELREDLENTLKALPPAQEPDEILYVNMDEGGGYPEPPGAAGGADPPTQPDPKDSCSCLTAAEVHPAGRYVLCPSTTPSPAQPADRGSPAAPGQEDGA

In general, IC50 refers to the midpoint of a concentration-inhibition curve. Take `COc1cc(O)c2c(c1)CCCC(=O)C(=O)C(O)CCC[C@H](C)OC2=O` (stereo partly drawn) [L-783277]: the IC50 in assay [1] was > 10 µM; in assay [2], > 10 µM; at Ephrin type-B receptor 4 it was > 10 µM; in assay [3], > 10 µM; in assay [4] it was > 10 µM; in [5], 0.763 µM. For the same compound, the IC50 in assay [6], in assay [7], in [8], in assay [9], in assay [10] and in assay [11] was > 10 µM each time. The concentration for half-maximal inhibition (IC50) (in assay [12]; in assay [13]; in assay [14]; on Aurora kinase A; in assay [15]; in assay [16]) was > 10 µM throughout. The IC50 (in assay [17]; in [18]; against Insulin receptor; at Ephrin type-A receptor 4; in assay [19]) was > 10 µM throughout.
